ChEMBL document CHEMBL1138918, “Discovery of potent and orally available malonyl-CoA decarboxylase inhibitors as cardioprotective agents” (J Med Chem, 2006)
Calls of active or inactive are those of the source. No cut-off for these calls is given here.

What was measured:
Rattus norvegicus [1] = organism: Rattus norvegicus; assay: Increase in glucose oxidation rate in rat heart at 10 uM relative to control; assay type: functional
Outline: (§1)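 Isolated working rat hearts; glucose oxidation rate expressed as ratio of compound-treated to 0.05% DMSO vehicle control, n = 8 hearts; test concentration 10 µM, or 1 µM where stated.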

[2] = Tmax in Sprague-Dawley rat at 10 mg/kg, po; assay type: ADME, organism-based; set-up: dose 10 mg/kg, route oral; settings: in vivo
[3] = Cmax in Sprague-Dawley rat at 10 mg/kg, po; assay type: ADME, organism-based; set-up: dose 10 mg/kg, route oral; settings: in vivo
[4] = Half life in Sprague-Dawley rat at 10 mg/kg, iv; assay type: ADME, organism-based; set-up: dose 10 mg/kg, route intravenous; settings: in vivo
[5] = Oral bioavailability in Sprague-Dawley rat at 10 mg/kg, iv and po; assay type: ADME, organism-based; settings: in vivo
Outline: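 Rats dosed iv and po; F computed as ratio of dose-normalized oral to iv plasma AUC over the same time frame.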

Rattus norvegicus [6] = assay: Volume of distribution in Sprague-Dawley rat at 10 mg/kg, iv or po; assay type: ADME, organism-based; set-up: dose 10 mg/kg, route oral; settings: in vivo
Rattus norvegicus [7] = organism: Rattus norvegicus; assay: Increase in glucose oxidation rate in rat heart at 1 uM relative to control; assay type: functional; outline: as §1
Rattus norvegicus [8] = organism: Rattus norvegicus; assay: Cardioprotective activity in global ischemia-reperfusion rat model; assay type: functional, organism-based
Outline: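 Isolated rat hearts perfused aerobically 30 min, then 30 min global no-flow ischemia and 60 min aerobic reperfusion; compound at 1 µM added to perfusate either before ischemia or at onset of reperfusion.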

| Structure (SMILES) | Activity (Rattus norvegicus [1]) [%] | other results |
| --- | --- | --- |
| CC(C)CCCC(C)NC(=O)C1=NOC(C(O)(C(F)(F)F)C(F)(F)F)C1 (stereo unspecified) | 1.26 |  |
| CC(C)C[C@@H](CC(=O)OC(C)(C)C)NC(=O)C1=NOC(C(O)(C(F)(F)F)C(F)(F)F)C1 (stereo partly specified) | 3.24 |  |
| CC(C)(C)OC(=O)CCNC(=O)C1=NOC(C(O)(C(F)(F)F)C(F)(F)F)C1 (stereo unspecified) | 4.54 |  |
| CC(C)CC(CC(=O)OC(C)(C)C)NC(=O)C1=NOC(C(O)(C(F)(F)F)C(F)(F)F)C1 (stereo unspecified) | 4.28 |  |
| CCCCCC(C)NC(=O)C1=NOC(C(O)(C(F)(F)F)C(F)(F)F)C1 (stereo unspecified) | 0.8 |  |
| CC(CC(=O)OC(C)(C)C)NC(=O)C1=NOC(C(O)(C(F)(F)F)C(F)(F)F)C1 (stereo unspecified) | 7.32 | Tmax [2]: 0.5 h; Cmax [3]: 2680 ng/mL; half-life [4]: 2.3 h; bioavailability [5]: 74%; Vss (Rattus norvegicus [6]): 2.193 L/kg; Activity (Rattus norvegicus [7]): 3.07%; Activity (Rattus norvegicus [8]): Active |
| CC(C)(C)OCCCNC(=O)C1=NOC(C(O)(C(F)(F)F)C(F)(F)F)C1 (stereo unspecified) | 5.42 |  |
| CC(C)CN(CC(C)C)C(=O)C1=NOC(C(O)(C(F)(F)F)C(F)(F)F)C1 (stereo unspecified) | 2.11 |  |
| C[C@@H](CC(=O)OC(C)(C)C)NC(=O)C1=NOC(C(O)(C(F)(F)F)C(F)(F)F)C1 (stereo partly specified) | 5.01 |  |
